The list is not random: actives were taken first. Their share in the collection is about 0.74%.
DDE Tn6 FP inh = DD(E)-Tn6 binding inhibition, primary FP screen; P02675; Fibrin DD(E) TRITC-Tn6 fluorescence polarization displacement; inhibition, % at 8.3 µM; 370,000 tested, 0.21% active; AID 720509;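 active = inhibition above a per-campaign cutoff: mean of compounds within control limits plus 3 SD, cut at about 15% in these data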
Target sequence (P02675 whole entry, looked up): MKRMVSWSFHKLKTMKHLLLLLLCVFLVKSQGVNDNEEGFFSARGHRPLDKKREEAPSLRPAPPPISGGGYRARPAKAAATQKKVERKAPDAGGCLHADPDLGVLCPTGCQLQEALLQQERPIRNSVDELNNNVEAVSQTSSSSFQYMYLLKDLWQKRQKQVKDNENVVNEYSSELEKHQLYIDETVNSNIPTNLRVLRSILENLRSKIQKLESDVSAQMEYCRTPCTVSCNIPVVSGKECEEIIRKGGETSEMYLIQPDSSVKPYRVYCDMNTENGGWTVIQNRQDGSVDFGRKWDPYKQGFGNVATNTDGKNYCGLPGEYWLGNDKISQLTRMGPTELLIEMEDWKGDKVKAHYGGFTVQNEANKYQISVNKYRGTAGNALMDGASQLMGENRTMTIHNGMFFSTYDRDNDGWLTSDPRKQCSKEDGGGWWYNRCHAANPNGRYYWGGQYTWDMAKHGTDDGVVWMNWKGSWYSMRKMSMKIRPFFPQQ
ASAP1 GAP inh = ASAP1 ArfGAP inhibition. Q9ULH1. ASAP1-stimulated ARF1 GTP hydrolysis, GDP FP detection. inhibition, % at 16.5 µM. 360,000 tested, 0.19% active; in the data active = inhibition above about 25%
ARFGAP1 inh = inhibitors of rat ARFGAP1. Q62848. Arfgap1-stimulated ARF1 GTP hydrolysis, GDP FP detection. inhibition, % at 16.5 µM. 360,000 tested, 0.26% active. AID 651572;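 active = inhibition above a per-plate limit, mean inhibition of low control wells plus 3 SD, cut at about 25% in these data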
Target sequence (Q62848 1-136 limits assumed): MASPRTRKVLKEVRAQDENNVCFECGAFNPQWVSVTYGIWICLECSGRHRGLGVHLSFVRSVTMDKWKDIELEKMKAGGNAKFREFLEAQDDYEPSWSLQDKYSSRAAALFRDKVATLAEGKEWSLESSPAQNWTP
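System: truncated rat Arfgap1 GAP domain / Medium: HEPES-based buffer, pH 7.5 / Also added: N-terminally truncated human ARF1-GTP substrate / Incubation: enzyme reaction 120 min at 25 °C after 20 min preincubation / Measured by: FP of antibody-bound GDP Alexa 633 tracer, ex 620/em 688 nm / Replicates: singlicate, each compound tested once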
Tn7 DDE FP = DD(E)-Tn7 binding inhibition, primary FP screen; P02675; FP displacement of FITC-Tn7 peptide from fibrin DD(E); 0% = median of compound wells per plate; inhibition, % at 8.3 µM; 370,000 tested, 0.13% active; AID 720508;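 active = inhibition above the mean of compounds falling within the control limits plus 3 SD of them, cut at about 14% in these data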
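Also added: labelled Tn7 tracer, 0.1 µM; Assay system: human fibrin DD(E) protein; Amount: 2 µM fibrin DD(E); Schedule: 10 min compound pre-incubation, 3 h probe incubation at room temperature; Repeats: one replicate per compound; Read-out basis: percent inhibition; Measured by: fluorescence polarization of the labelled Tn7 tracer.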
DDE Tn6 FP ctr = counter-screen hit for Tn6 peptide-fibrin DD(E) binding disruption; shares compounds with DDE Tn6 FP inh; TRITC-Tn6 fluorescence polarization displacement; 0% = median of compound wells, not DMSO; inhibition, % at 8.3 µM; 680 tested, 2% active; AID 720621;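 active = inhibition above the mean of test compounds lying between the control limits plus 3 SD of those, cut at about 14% in these data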
Tn6 DDE conf = confirmation of inhibitors of Tn6 binding to human fibrin DD(E); inhibition, % at 8.3 µM; shares compounds with DDE Tn6 FP inh; AID 720631; FP displacement of TRITC-Tn6 peptide from DD(E); 0% = per-plate median of test wells; 680 tested, 10% active;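 active = inhibition above the mean of compounds lying within the control limits plus 3 SD, cut at about 16% in these data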
Hits are given with their value; – = inactive; · = no result given; ! = not active in a repeat.

SMILES | DDE Tn6 FP inh | ASAP1 GAP inh | ARFGAP1 inh | Tn7 DDE FP | DDE Tn6 FP ctr | Tn6 DDE conf
CCCCNC(=S)N(C)N=C1CCC(c2ccccc2)CC1 (stereo unspecified) | – | – | – | – | · | ·
COc1cc(CC(=O)OCC(=O)NC2CCCCC2C)cc(OC)c1OC (stereo unspecified) | 25.6 | – | – | – | – | –
O=C(Nc1ccc2nn(-c3ccccc3)nc2c1)c1ccc(Br)o1 | 17 | – | – | – | – | –
COc1ccc(C2(C)NC(=O)N(CC(=O)NC(C)c3ccc(CC(C)C)cc3)C2=O)cc1 (stereo unspecified) | 19 | – | – | – | – | –
COC(=O)c1ccc(Cn2c(C)c(C(=O)NCc3cccc(C(F)(F)F)c3)sc2=O)o1 | 17.3 | – | – | – | – | –
COCCCNc1nc2c(c(=O)[nH]c(=O)n2C)n1CC(O)COc1ccccc1C (stereo unspecified) | 17.1 | – | – | – | – | –
Cc1c(C(=O)OCC(=O)N2CC(C)CC(C)C2)oc2ccccc12 (stereo unspecified) | – | – | – | – | · | ·
CC1(C)N=C(N)N=C(N)N1c1cccc(C#N)c1 | 15.6 | – | – | – | – | –
O=C1c2cccc(NCCCNCCO)c2C(=O)c2cccc(NCCCNCCO)c21 | 21.4 | – | – | – | – | 32.3
CCOC(=O)C1CCCN(c2c(NCCc3ccc(C)cc3)c(=O)c2=O)C1 (stereo unspecified) | 17.3 | – | – | – | – | –
O=C(CNc1n[nH]c(=O)[nH]c1=O)N/N=C/c1cccnc1 | – | – | – | – | · | ·
CN1C(=O)CC(N2CCC(c3nc4ccccc4s3)CC2)C1=O (stereo unspecified) | – | – | – | – | · | ·
COc1cccc(/C(O)=C2/C(=O)C(=O)N(c3cc(C)on3)C2c2cccs2)c1 (stereo unspecified) | – | – | – | – | · | ·
CC(C)CCn1c(=O)c2ccccc2n2c(CN3CCOCC3)nnc12 | 16 | – | – | – | – | –
O=C1N=C(N2CCN(c3ccccc3)CC2)S/C1=C/c1ccco1 | 16.9 | – | – | – | – | –
COc1ccc(OC)c(NS(=O)(=O)c2ccc(NC(C)=O)cc2)c1 | 15.6 | – | – | – | – | –
O=S(=O)(c1ccc(NC(=S)NCCC(c2ccccc2)c2ccccc2)cc1)N1CCOCC1 | 16.8 | – | – | – | – | –
O=C(C1CCCCC1)N1CCN(c2ccccc2F)CC1 | 41.7 | – | – | – | – | –
CN(CC(=O)N1CCc2ccccc21)S(=O)(=O)c1cccs1 | 16.1 | – | – | – | – | –
CN(c1ccccc1)S(=O)(=O)c1ccc(Cl)c(C(=O)Nc2ccc(-c3nc4ccccc4[nH]3)cc2)c1 | 38.6 | – | – | – | – | 21.2
COC(=O)c1ccc2c(c1)SC1=C(CCCC1=O)N2 | 22 | – | – | – | – | 24
CN(Cc1ccccc1)S(=O)(=O)c1cccc(C(=O)OCc2cccc([N+](=O)[O-])c2)c1 | – | · | · | – | · | ·
CN(C)CCCN1C(=O)c2cccc3c(Br)ccc(c23)C1=O | – | – | – | – | · | ·
O=C(CSc1nnc(-c2ccccc2)n1-c1ccc(Cl)cc1)NN=Cc1c[nH]c2ccccc12 | – | · | · | – | · | ·
CC1CCC2(CC1)CCN(CCCOC(=O)NCc1ccc(Cl)cc1)C2=O (stereo unspecified) | – | · | · | – | · | ·
SMILES | DDE Tn6 FP inh | ASAP1 GAP inh | ARFGAP1 inh | Tn7 DDE FP | DDE Tn6 FP ctr | Tn6 DDE conf
CC(=O)Nc1cccc(NC(=O)Cc2cccs2)c1 | – | – | – | – | · | ·
CC1(C)c2ccccc2N(CC(N)=O)C12C=Cc1ccccc1O2 (stereo unspecified) | – | – | – | – | · | ·
CCOC(=O)[C@@]12CN(C(=O)OC(C)(C)C)CC=C1N(Cc1ccc(OC)cc1)C(=O)[C@H]2CC(=O)N1CCCCC1 | – | · | · | – | · | ·
O=C(COC(=O)c1ccccc1Cc1ccccc1)Nc1ccc(SC(F)F)cc1 | 16 | – | – | – | – | –
O=C(c1ccc(Br)cc1)N1CCN(S(=O)(=O)c2ccccc2)CC1 | 15.5 | – | – | – | – | –
c1ccc(CNc2nc(-c3cccnc3)nc3ccccc23)cc1 | – | – | – | – | · | ·
CCOc1ccc(OCC)c(S(=O)(=O)n2cnc(C)c2)c1 | 16 | – | – | – | – | –
O=C(NC1CC1)c1cccc2c1C(=O)c1ccc(N3CCC(N4CCCCC4)CC3)cc1S2(=O)=O | 17.7 | – | – | – | – | –
CCCCCCC/C=C(\C)[C@@H](O)[C@@H](C)C(=O)N1CCC[C@@H]1C(=O)O | – | · | · | – | · | ·
Cc1cc(OC(C)CCN2CCC(C(O)(c3ccccc3)c3ccccc3)CC2)ccc1Br (stereo unspecified) | – | · | · | – | · | ·
O=C(Nc1ccc(Cl)cc1)c1csc(-c2ccccc2)n1 | 28 | – | – | – | – | 26
CCn1c(=O)c2ccccc2n2c(SCC(=O)N3CCCc4ccccc43)nnc12 | 15 | – | – | – | – | –
O=C1CCCC(O)=C1N=Nc1ccc(C(=O)O)cc1 | – | – | – | – | · | ·
O=C(NCCCc1ccccc1)OC1CCC12CCC(c1ccccc1)CC2 (stereo unspecified) | – | · | · | – | · | ·
COC(=O)/C(=C/Nc1ccc(O)cc1)[N+](=O)[O-] | 46.1 | – | – | – | – | –
C#CCNC(=O)C[C@H]1C[C@@]2(C(=O)OC)C(=C[C@H](C3CCCC3)O[C@@H]2C)N(Cc2ccc(Cl)cc2Cl)C1=O | – | · | · | – | · | ·
O=C(O)c1ccc(S(=O)(=O)c2ccc3c(c2)C(=O)N(c2ccc(O)cc2)C3=O)cc1 | 48 | – | – | – | – | –
Cc1nn(-c2ccc(F)cc2)c2sc(C(=O)O)cc12 | – | – | – | – | · | ·
COc1ccccc1NC(=O)/C=C/c1ccc(OC)c(S(=O)(=O)N2CCOCC2)c1 | 17 | – | – | – | – | –
COc1ccc(/C=N/N2CCN(c3ccccc3OC)CC2)cc1OC | – | – | – | – | · | ·
Cc1ccc(NC(=S)NNC(=O)CSc2nnc(-c3ccc(C)cc3)n2C2CCCCC2)cc1 | – | · | · | – | · | ·
COC(=O)[C@]12C[C@H](CC(=O)NCCc3ccccc3OC)C(=O)N(CCc3ccc(OC)c(OC)c3)C1=C[C@H](COCc1ccccc1)O[C@@H]2C | – | · | · | – | · | ·
COC(=O)[C@]12C[C@H](CC(=O)N3CCSCC3)C(=O)N(Cc3cccc4ccccc34)C1=C[C@H](C1CCCC1)O[C@@H]2C | – | · | · | – | · | ·
COc1cccc(/C=N/n2nnc3c(cnn3-c3ccccc3)c2=O)c1 | – | – | – | – | · | ·
CC1CN(C(=O)c2ccc(COc3ccccc3Br)o2)CC(C)O1 (stereo unspecified) | 21.3 | – | – | – | – | –
COc1ccc(OC)c(S(=O)(=O)N2CCCC(C(=O)Nc3c(C)n(C)n(-c4ccccc4)c3=O)C2)c1 (stereo unspecified) | – | · | · | – | · | ·
COc1ccc(/C=C/C(=O)Nc2ccccc2C(N)=O)cc1S(=O)(=O)N1CCOCC1 | – | – | – | – | · | ·
Cc1ccc(NC(=O)c2ccc(CS(=O)(=O)Cc3ccccc3C)o2)c(C)c1 | – | · | · | – | · | ·
CCCCNC(=O)CCC(=O)Nc1ccc2nc(N3CCCCC3)cc(C)c2c1 | 16 | – | – | – | – | –
CS(=O)(=O)c1cccc(-c2csc(N3CCC(C(N)=O)CC3)n2)c1 | 16 | – | – | – | – | –
